HSP90 refold inh – blocks HSP90-mediated luciferase refolding in reticulocyte lysate; Rabbit reticulocyte lysate, luciferase refolding luminescence, 3 h; inhibition, % at 5.6 µM; hit rate 0.91% among 290,000; AID 1789;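 active means inhibition above the screen-wide mean plus 3 SD, computed separately per campaign, cut at about 16% in these data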;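 further: 0% = DMSO wells and 100% = 60 µM geldanamycin wells; inhibitors lower the luminescence because luciferase stays unfolded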
TRAIL sens C8 – caspase-8 TRAIL sensitization | NB7+C8 cells + TRAIL, ATPlite viability luminescence | inhibition (viability loss, TRAIL sensitization), % at 10 µM | hit rate 1% among 360,000;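 active means compounds causing at least 50% loss of cell viability in the single-dose screen, relative to plate controls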
FLuc inh counter – counter-screen for luciferase assay inhibitors: firefly luciferase inhibition; P08659; ATPLite firefly luciferase biochemical luminescence, 10 min; inhibition, % at 10 µM; hit rate 1.5% among 200,000; AID 1006;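 active means inhibition above about 50% when tested at 10 µM, limit read from the data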
Target sequence (P08659 whole entry, looked up): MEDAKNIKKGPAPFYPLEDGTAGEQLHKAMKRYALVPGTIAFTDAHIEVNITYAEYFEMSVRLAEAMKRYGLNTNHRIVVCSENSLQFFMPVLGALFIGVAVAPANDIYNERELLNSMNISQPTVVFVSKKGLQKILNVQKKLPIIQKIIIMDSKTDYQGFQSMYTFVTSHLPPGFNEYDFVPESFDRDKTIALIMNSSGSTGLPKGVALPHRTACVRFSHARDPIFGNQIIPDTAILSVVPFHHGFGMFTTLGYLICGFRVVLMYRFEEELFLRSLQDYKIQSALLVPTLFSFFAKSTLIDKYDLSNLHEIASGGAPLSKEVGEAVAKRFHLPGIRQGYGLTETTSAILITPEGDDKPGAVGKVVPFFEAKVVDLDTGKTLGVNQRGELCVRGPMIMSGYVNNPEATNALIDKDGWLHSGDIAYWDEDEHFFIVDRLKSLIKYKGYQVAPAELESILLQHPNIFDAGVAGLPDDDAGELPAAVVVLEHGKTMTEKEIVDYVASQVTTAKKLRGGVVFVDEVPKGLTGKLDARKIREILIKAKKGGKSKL
FLuc act counter – affects firefly luciferase, flagging false hits in luciferase stimulation screens | 200,000 tested, under 10 active | activation factor at 10 µM | ATPlite luciferase biochemical, luminescence, 10 min; 0 = ATP-free wells, 1 = DMSO control | P08659 | AID 1027;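 active means luciferase activation factor, scaled between plate controls, of at least 2 with compound at 10 µM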
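Material: Luciferase/luciferin reagent mix | Doses: Test compounds dosed from 2 mM stocks in 100% DMSO | Timing: 10 min incubation after luciferase reagent addition, room temperature | Measured by: Luminescence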
PPC-1+TRAIL kill – kills PPC-1 cancer cells in the presence of TRAIL; cell killing (% activity), % at 4 µM or 5 µM; AID 1443; PPC-1 cells + TRAIL, ATPLite viability luminescence; hit rate 0.41% among 220,000;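 active means cell killing above 50% in the first pass at 4 µM, then a duplicate retest at 5 µM averaging 50% or more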;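 further: plate controls were cells with TRAIL plus DMSO for no effect and medium-only wells lacking cells for full effect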
An asterisk follows results filed as active; . = no result shown. In the library only some 2% were active in any assay of this set; here they are far more common.

SMILES	HSP90 refold inh	TRAIL sens C8	FLuc inh counter	FLuc act counter	PPC-1+TRAIL kill
CS(=O)(=O)c1sc(C#N)c2c1C(=O)CC(c1ccccc1)C2 (stereo not drawn)	0	73*	.	.	4
CC(C)(C)c1cc(NC(=O)C2(C)CCN2C(=O)C2(c3ccccc3)CCCC2)no1 (stereo not drawn)	.	7	.	.	.
Cc1cn([C@H]2C[C@H](O)[C@@H](CCC(=O)NCCc3cccs3)O2)c(=O)[nH]c1=O	.	-14	.	.	.
O=C(N/N=C/c1ccc([N+](=O)[O-])cc1)c1cccs1	-4	11	.	.	22
O=C(c1ccco1)N1CCc2ccccc21	-2	-1	14	0.9	-8
CCCCN1C[C@H](CSC)[C@@H](CC(=O)Nc2ccc(OC)cc2)C1=O	.	2	.	.	.
N#Cc1c(NC(=O)CSc2nc(-c3ccccc3)cc(C(F)(F)F)n2)sc2c1CCC2	0	26	-6	1.1	-15
Cc1ccc(Nc2nc3ccccc3s2)c(C)c1	3	55*	66*	0.3	37
OC(c1ccccc1)c1nc(-c2cc(F)cc(F)c2)cs1 (stereo not drawn)	.	7	.	.	.
COc1cc(C(C)=O)ccc1OC(=O)N1CCOCC1	.	-22	.	.	.
CN(C)c1ccc(/C=C2/SC(=O)N(CCN=C3NS(=O)(=O)c4ccccc43)C2=O)cc1	-4	-3	4	1	26
O=C1OC(/C(=C\Nc2cc(Cl)ccc2O)[N+](=O)[O-])c2ccccc21 (stereo not drawn)	38*	-4	0	1	10
Nc1ccc2oc(-c3cc(Br)ccc3Cl)nc2c1	5	2	2	1	15
O=C(CCl)N(c1ccccc1)c1ccccc1	2	94*	-4	1	-6
COc1cccc(CNC(=O)[C@@H]2CCCN2C(=O)[C@H]2CCCCN2C(=O)c2cccc3ccccc23)c1	.	1	.	.	.
CCC(=O)Nc1cccc(NC(=O)c2cc3ccccc3o2)c1	-4	22	54*	0.5	25
Cc1cc(C(=O)C(C(c2ccccc2)N2CCOCC2)N2CCOCC2)ccc1Cl (stereo not drawn)	.	-8	.	.	.
CN(C)CCCN(C(=O)c1cc2cc([N+](=O)[O-])ccc2s1)c1nc2cc3c(cc2s1)OCCO3	.	91*	.	.	.
O=[N+]([O-])c1ccc(CN2CC(N3CCC(Cc4ccccc4)CC3)CS2(=O)=O)cc1 (stereo not drawn)	.	1	.	.	.
CCCCOCCCNC(=O)C[C@@H]1C[C@@]2(C(=O)OCC)CCCC=C2N(CCc2ccc(OC)c(OC)c2)C1=O	.	-31	.	.	.
Cn1c(/C=N/Nc2nc3ccccc3[nH]2)nc2ccccc21	9	38	83*	0.2	48
Cc1c(CC(=O)N[C@@H](C)C(=O)O)c(=O)oc2cc3c(cc12)CCC(C)(C)O3	-3	-13	.	.	.
COc1ccc2nc(NC(=O)Nc3ccccc3)sc2c1	13	59*	70*	0.3	33
O=C1Nc2ccccc2N(C(=O)c2c(F)cccc2F)C1c1nc2ccccc2[nH]1 (stereo not drawn)	.	77*	.	.	.
COc1ccc(Cl)cc1N(CC(=O)NCC(C)C)S(=O)(=O)c1ccc(C)c([N+](=O)[O-])c1	1	-6	-8	1.1	-12
SMILES	HSP90 refold inh	TRAIL sens C8	FLuc inh counter	FLuc act counter	PPC-1+TRAIL kill
CCCSc1nnc2n(Cc3ccccc3)c(=O)c3c4c(sc3n12)CCC4	.	.	-7	1.1	8
CN(C)c1ccc(/C=C/C(=O)c2ccc(O)cc2)cc1	.	63*	.	.	.
O=c1nc(Oc2ccccc2)nc2ncccn12	.	-12	.	.	.
CCOC(=O)N1CCN(C(=O)CSCC(=O)Nc2nc(-c3ccc(OC)cc3)cs2)CC1	-1	0	-2	1	12
CCN(CC(=O)Nc1ccccc1C(F)(F)F)C(=O)CCS(=O)(=O)c1ccc(Cl)cc1	.	-3	.	.	.
COc1ccc2oc(-c3ccccc3)cc(=O)c2c1	.	72*	.	.	.
Cc1ccc(-c2cc(C(=O)N3CCCC3)c3ccccc3n2)s1	3	17	.	.	.
Brc1ccc(-c2cn3nc4c(nc3n2)CCCC4)cc1	1	-10	41	0.6	8
O=c1ccnc(S/C=C/c2ccccc2)[nH]1	5	8	63*	0.4	34
N#C/C(=C\c1cccs1)C(=O)Nc1nccs1	-7	6	75*	0.3	21
CC1(C)CC(=O)c2sc(NC(=O)c3ccc4ncsc4c3)nc2C1	3	25	55*	0.5	16
CNC(=O)C[C@H]1C(=O)N(CCc2ccccc2)C[C@@H]1c1ccc(OC)cc1	.	-5	.	.	.
c1ccc(-c2cc(-c3nc(-c4ccccn4)no3)c3ccccc3n2)cc1	2	8	.	.	.
CC(C)C[C@H](NC(=O)c1nc[nH]c1C(=O)N[C@@H](CC(C)C)C(=O)OCc1ccccc1)C(=O)OCc1ccccc1	7	52*	.	.	.
CCn1cnc2cc(NC(=O)c3ccco3)ccc21	8	31	66*	0.3	36
CCc1ccc2oc(C(=O)Nc3cccnc3)c(C)c2c1	3	42	.	.	.
COC(=O)Nc1nnc(/C=C/c2ccc(OC)cc2)s1	-2	23	52*	0.5	37
CCOC(=O)COc1cccc(C2NC(=O)c3ccccc3O2)c1 (stereo not drawn)	0	27	.	.	.
COc1ccc(C(=O)O/N=C(\C)c2nccs2)cc1	0	-2	92*	0.1	12
CSc1ncnc2c1ncn2CCCNCC(c1ccccc1)c1ccccc1	.	-1	.	.	.
Cc1ccc(NC(=O)CSc2nc3ccc(Nc4nc(N5CCOCC5)nc(N5CCOCC5)n4)cc3s2)cc1	3	55*	.	.	.
Fc1ccc(-c2nc3nc4ccccc4nc3n2Cc2ccco2)cc1	17*	14	2	1	6
O=C(Nc1nccs1)c1ccc2ccccc2n1	3	47	.	.	.
CCOc1ccc2c(c1)C(N(CCN1CCOCC1)C(=O)Nc1ccccc1)CC(C)(C)O2 (stereo not drawn)	0	-9	-7	1.1	5
CC(C)c1ccc(C(=O)NN2C(=O)C3CCCCC3C2=O)cc1 (stereo not drawn)	6	23	80*	0.2	18
SMILES	HSP90 refold inh	TRAIL sens C8	FLuc inh counter	FLuc act counter	PPC-1+TRAIL kill
O=C(O)c1ccc(N=NNc2cccc([N+](=O)[O-])c2)cc1	7	-12	-1	1	-10
Cc1ccccc1NC(=O)c1c(C)[nH]c(=S)c(C#N)c1-c1ccco1	1	-10	-3	1	60*
O=C(OCc1ccc(COC(=O)c2cccnc2Cl)cc1)c1cccnc1Cl	-2	1	-10	1.1	2
CC(=O)Nc1ccc(NC(=O)c2ccc(-c3ccnn3C)c3ccoc23)cc1	.	-1	.	.	.
Cc1nnc(NC(=O)c2cccc(F)c2)s1	0	-8	1	1	2
Cc1cc(C(=O)COC(=O)c2ccc(Br)o2)c(C)n1C	0	3	28	0.7	12
COc1ccc(-c2ccc3c(c2)S(=O)(=O)c2cccc(C(=O)N4CCN(c5ccc(Cl)cn5)CC4)c2C3=O)cc1OC	.	13	.	.	.
COc1ccccc1NC(CC(=O)c1ccccc1)C(=O)OCC(=O)c1ccc(F)cc1 (stereo not drawn)	7	68*	-4	1	-5
Nc1ccc(/C=C/C(=O)c2cccs2)cc1	-4	-1	77*	0.2	21
NC(=S)NN=C1c2ccccc2-c2c(F)c(F)c(F)c(F)c21	.	71*	.	.	.
OC1C2COC(O2)C2OC(c3ccccc3)OC12 (stereo not drawn)	.	6	.	.	.

Screening results as filed in PubChem.
